# Experimental data of several laboratories.
# ABL1 non-phosphorylated: Tyrosine-protein kinase ABL1, non-phosphorylated (ABL1, Homo sapiens, UniProt P00519)
# ABL1 H396P non-phosphorylated: Tyrosine-protein kinase ABL1, non-phosphorylated (ABL1, Homo sapiens, UniProt P00519, H396P)
# ABL1 F317L phosphorylated: Tyrosine-protein kinase ABL1, phosphorylated (ABL1, Homo sapiens, UniProt P00519, F317L)
# ABL1 phosphorylated: Tyrosine-protein kinase ABL1, phosphorylated (ABL1, Homo sapiens, UniProt P00519)
# ABL1 Q252H non-phosphorylated: Tyrosine-protein kinase ABL1, non-phosphorylated (ABL1, Homo sapiens, UniProt P00519, Q252H)
# ABL1 H396P phosphorylated: Tyrosine-protein kinase ABL1, phosphorylated (ABL1, Homo sapiens, UniProt P00519, H396P)
# ABL1 F317L non-phosphorylated: Tyrosine-protein kinase ABL1, non-phosphorylated (ABL1, Homo sapiens, UniProt P00519, F317L)
# ABL1 Y253F: Tyrosine-protein kinase ABL1 (ABL1, Homo sapiens, UniProt P00519, Y253F)
# ABL1 Q252H phosphorylated: Tyrosine-protein kinase ABL1, phosphorylated (ABL1, Homo sapiens, UniProt P00519, Q252H)
# ABL1 F317I non-phosphorylated: Tyrosine-protein kinase ABL1, non-phosphorylated (ABL1, Homo sapiens, UniProt P00519, F317I)
Structure (SMILES),target,assay,conditions,remaining binding
COc1ncc2cc3ccccc3nc2c1C#N,"Tyrosine-protein kinase ABL1, phosphorylated (ABL1, Homo sapiens, UniProt P00519, M351T)","cell-free assay, competition with immobilised ligand",5 µM,100%
c1cncc(-c2cccc(Nc3nccc(NC4CCCCC4)n3)c2)c1,ABL1 non-phosphorylated,"binding, competition with immobilised ligand",10 µM,35%
O=C(NCCCN1CCOCC1)c1ccc(Nc2nccc(-c3cc4ccccc4s3)n2)cc1,ABL1 H396P non-phosphorylated,"binding, competition with immobilised ligand",1 µM,24%
COc1cccc(CNC(=O)c2nc3scc(COCc4ccc(C(=O)O)cc4)c3c(=O)[nH]2)c1,ABL1 F317L phosphorylated,"cell-free assay, competition with immobilised ligand",1 µM,87.2%
O=C(c1ccc(Nc2ncc(Cl)c(-c3ccc(Cl)s3)n2)cc1)N1CCC(N2CCCC2)CC1,ABL1 phosphorylated,"binding, competition with immobilised ligand",1 µM,4.3%
Nc1c(C(=O)NCc2ccc(C(=O)NCCCC3CCCCC3)cc2)cnn1-c1ccccc1,ABL1 Q252H non-phosphorylated,"cell-free assay, competition with immobilised ligand",0.1 µM,87%
CC1CCCN1c1nccc(-c2cnn3ncccc23)n1 (centres unmarked),"Tyrosine-protein kinase ABL1 (ABL1, Homo sapiens, UniProt P00519, F317L)",binding,1 µM,96%
O=C(Nc1c[nH]nc1C(=O)NC1CCNCC1)c1cc(F)cc(F)c1,"Tyrosine-protein kinase ABL1, phosphorylated (ABL1, Homo sapiens, UniProt P00519, F317I)","binding, competition with immobilised ligand",1 µM,85%
COc1cnc(Nc2cccc(S(N)(=O)=O)c2)nc1N1CCN(c2ccccc2)CC1,ABL1 F317L phosphorylated,"binding, competition with immobilised ligand",1 µM,74%
Nc1ncc2c(n1)-c1c([nH]c3ccc(C#CC4CC4)cc13)CCCC2,ABL1 H396P phosphorylated,"binding, competition with immobilised ligand",1 µM,93%
O=C(NCC1CCOCC1)c1n[nH]cc1NC(=O)c1c(F)cccc1F,ABL1 non-phosphorylated,"binding, competition with immobilised ligand",1 µM,88%
N[C@H]1CCN(c2nccc(-c3cnn4ncccc34)n2)C1,ABL1 non-phosphorylated,binding,1 µM,91%
CNC(=O)[C@@H]1CC[C@@H](n2c(-c3ccc4cnccc4c3)nc3ccc(C(=O)NCc4cccc(C(N)=O)c4)cc32)C1,ABL1 F317L non-phosphorylated,"binding, competition with immobilised ligand",1 µM,97%
CN(C)c1nccc(-c2cnn3ncccc23)n1,ABL1 Y253F,binding,1 µM,86%
O=C(NS(=O)(=O)c1ccc(NCC2CCOCC2)c([N+](=O)[O-])c1)c1ccc(N2CCN(Cc3ccc(C(F)(F)F)cc3-c3ccc(Cl)cc3)CC2)cc1Oc1cnc2[nH]ccc2c1,ABL1 Q252H non-phosphorylated,"cell-free assay, competition with immobilised ligand",1 µM,100%
Cc1cnc(Nc2ccc(C(=O)N3CCC(N4CCCC4)CC3)cc2)nc1-c1cc2ccccc2s1,ABL1 Q252H phosphorylated,"binding, competition with immobilised ligand",1 µM,1.4%
CN(c1nccc(-c2cnn3ncccc23)n1)C1CC1,"Tyrosine-protein kinase ABL1 (ABL1, Homo sapiens, UniProt P00519, T315I)",binding,1 µM,100%
C=CC(=O)N1CCC(C(=O)NCC(=O)N2CCN(c3nc(-c4cnc(N)nc4C(F)F)nc(N4CCOCC4)n3)CC2)CC1,ABL1 F317I non-phosphorylated,"binding, competition with immobilised ligand",1 µM,100%
CCN1CCN(Cc2ccc(C(=O)Nc3ccc(C)c(Oc4ccc5c(c4)CC(=O)N5)c3)cc2C(F)(F)F)CC1,ABL1 F317I non-phosphorylated,"binding, competition with immobilised ligand",1 µM,1%
C[C@@]1(Cc2ccc(C#N)cc2)C(=O)N(c2cc(Cl)cc(Cl)c2)c2ncc(C(=O)NC3(c4nc(C5CCC5)no4)CC3)n21,ABL1 F317I non-phosphorylated,"binding, competition with immobilised ligand",1 µM,94%
F[C@@H]1CCN(c2nccc(-c3cnn4ncccc34)n2)C1,ABL1 Y253F,binding,1 µM,90%
COc1cnc(Nc2cccc(S(N)(=O)=O)c2)nc1N1CCN(c2ccccc2)C(=O)C1,ABL1 Q252H phosphorylated,"binding, competition with immobilised ligand",1 µM,87%
C[C@@H](c1ccc(-n2cnc3c(N)ncnc32)cc1)N1CCc2nn(C)c(Cc3ccccc3)c2C1=O,"Tyrosine-protein kinase ABL1, phosphorylated (ABL1, Homo sapiens, UniProt P00519, T315I)","binding, competition with immobilised ligand",0.1 µM,78%
CSc1cccnc1N1CCN(Cc2nc3ccccc3[nH]2)CC1,ABL1 F317L non-phosphorylated,"cell-free assay, competition with immobilised ligand",1 µM,100%
COc1ccnn2ncc(-c3ccnc(N(C)C)n3)c12,ABL1 phosphorylated,binding,1 µM,73%
O=C(c1ccc(Nc2nccc(-c3cc4ccccc4s3)n2)cc1)N1CCC(N2CCCC2)CC1,ABL1 H396P phosphorylated,"binding, competition with immobilised ligand",1 µM,13%
COc1cc(-c2cn(C3CCc4c(F)cccc4N(CC(F)(F)F)C3=O)nn2)ccc1-n1cnc(C)c1 (centres unmarked),ABL1 phosphorylated,"cell-free assay, competition with immobilised ligand",1 µM,100%
C[C@H]1CCN(c2nccc(-c3cnn4ncccc34)n2)C1,"Tyrosine-protein kinase ABL1 (ABL1, Homo sapiens, UniProt P00519, M351T)",binding,1 µM,75%
C[C@@H]1CN(c2cc(-c3nn(C)c4ccc(OC5(C)CC5)cc34)ncn2)C[C@H](C)O1,ABL1 H396P non-phosphorylated,"cell-free assay, competition with immobilised ligand",1 µM,75%
O=C(NCCCN1CCOCC1)c1ccc(Nc2ncc(Cl)c(-c3ccc(Cl)s3)n2)cc1,ABL1 H396P phosphorylated,"binding, competition with immobilised ligand",1 µM,32%
N#CC1(c2ccccn2)CCN(Cc2cc(C(=O)N3CCCC3)c(=O)n3ccccc23)CC1,ABL1 Q252H phosphorylated,"cell-free assay, competition with immobilised ligand",1 µM,90%
O=C(c1ccc(Nc2ncc(Cl)c(-c3cc4ccccc4s3)n2)cc1)N1CCC(N2CCCC2)CC1,ABL1 F317L phosphorylated,"binding, competition with immobilised ligand",1 µM,54%
